Outcome data for 39 compounds are collected here from PubChem BioAssay.

Structures are written as SMILES. The source made the active and inactive calls.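 How the source made its calls, unless noted: active means active in primary screen and both duplicates, each dropping signal beyond three positive-control SD with fluorescence still positive; inactive means the rest.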

Chain of Short transient receptor potential channel 6 (Mus musculus) (Q61143 whole entry, looked up): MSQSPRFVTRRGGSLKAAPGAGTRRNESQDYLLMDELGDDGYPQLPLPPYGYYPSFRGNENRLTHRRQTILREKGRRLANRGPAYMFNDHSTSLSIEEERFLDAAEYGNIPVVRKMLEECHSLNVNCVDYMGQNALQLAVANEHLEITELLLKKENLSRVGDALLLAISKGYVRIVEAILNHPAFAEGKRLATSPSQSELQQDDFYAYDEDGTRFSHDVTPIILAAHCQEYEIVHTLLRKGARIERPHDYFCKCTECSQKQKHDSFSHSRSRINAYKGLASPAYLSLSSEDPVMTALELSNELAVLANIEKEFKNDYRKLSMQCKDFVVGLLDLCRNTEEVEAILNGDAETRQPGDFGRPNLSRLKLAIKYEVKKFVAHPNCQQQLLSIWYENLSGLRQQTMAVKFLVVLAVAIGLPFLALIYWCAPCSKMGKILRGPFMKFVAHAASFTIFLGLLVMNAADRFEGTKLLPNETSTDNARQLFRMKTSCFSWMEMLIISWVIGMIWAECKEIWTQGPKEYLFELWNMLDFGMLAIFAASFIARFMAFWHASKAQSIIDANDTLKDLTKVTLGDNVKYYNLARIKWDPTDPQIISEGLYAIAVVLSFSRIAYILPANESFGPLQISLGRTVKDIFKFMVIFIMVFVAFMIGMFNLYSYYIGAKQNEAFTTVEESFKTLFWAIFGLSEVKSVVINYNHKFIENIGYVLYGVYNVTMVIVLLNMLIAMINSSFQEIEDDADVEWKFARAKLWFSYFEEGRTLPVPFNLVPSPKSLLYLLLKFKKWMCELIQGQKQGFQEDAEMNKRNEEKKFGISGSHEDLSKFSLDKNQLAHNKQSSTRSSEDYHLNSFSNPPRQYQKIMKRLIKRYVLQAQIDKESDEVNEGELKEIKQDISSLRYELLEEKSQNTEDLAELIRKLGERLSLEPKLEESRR

For the first assay, the target named is Short transient receptor potential channel 6 (Mus musculus) (UniProt Q61143). Kind of assay: TRPC6 blockade by TRPC4 inhibitor hits – cell-based, HEK293, membrane potential dye, duplicate, selectivity assay for TRPC4 inhibitor project, confirmation (AID 434948). To be noted: HEK293 TRPC6, membrane potential dye fluorescence, at 10 µM, stimulated with maximal-effect acetylcholine. In outline:
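Times: 45 min RT dye load, 110 s compound, 110 s agonist read | Assay system: HEK293 cells expressing mouse TRPC6 channel | Detection: Kinetic membrane potential dye fluorescence | Replicates: Duplicate testing | Read-out: Control-normalized integrated fluorescence ratio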
As to `CN(CCCNC(=O)CCCOc1cc(=O)n(C)c2ccccc12)Cc1ccccc1`, the compound was classed as inactive.
In the case of `CCOc1ccccc1C(=O)NCCc1cnc[nH]1`, the outcome was inactive.
Same read-out and setting: the result for `Cc1ccccc1-n1c(=O)c2c(n3cnnc13)-c1ccccc1CC21CCCCC1` reads “inactive”.
Same read-out and setting: the result for `CN(C)S(=O)(=O)N1CCC(CCCC2CCN(S(=O)(=O)N(C)C)CC2)CC1` reads “inactive”; that for `O=C(Nc1ccnn1C1CCN(Cc2cc3ccccc3[nH]2)CC1)C1CCOC1` (stereo not drawn), “inactive”.
`C=CCOc1ccc(CN(C)Cc2nc3cc(C(F)(F)F)ccc3c(=O)[nH]2)cc1`: the result was inactive.
On to `Cc1ccc(C(=O)C[n+]2cccc3cc(C)ccc32)cc1`, for which the compound was classed as inactive.
Regarding `CN(C)CCCN(C(=O)CCc1ccccc1)c1nc2ccc(F)cc2s1`, the compound was called inactive.
`CC(=O)n1cc([C@@H]2C=C(C(=O)NCc3ccccc3)O[C@H](OCc3ccc(CO)cc3)C2)c2ccccc21`: the result was inactive.
Same read-out and setting: with `O=C(O)CCCN1C(=O)/C(=C\c2ccc(-c3nc4ccccc4s3)o2)SC1=S` the entry was “inactive”.
`CCOCCCn1c(=S)[nH]c2cc(C(=O)NCCCN(CC)CC)ccc2c1=O`: the result was inactive.
With `O=C(NCc1ccccc1)c1ccc(S(=O)(=O)Nc2cccc(C(F)(F)F)c2)cc1`, the result was inactive.
Same read-out and setting: with `CCOC(=O)C1CCCN(C(=O)CCCn2nnnc2CN2CCOCC2)C1` (stereo not drawn) the entry was “inactive”.
Still for that read-out and setting: the result for `COc1cc(OC)c2c(-c3ccccc3)cc(=O)oc2c1C(CCN1CCCCC1)c1ccc(N(C)C)cc1` (stereo not drawn) reads “inactive”.
On the same count and under the same terms, with `CCCCCCCCCC[n+]1cccc2c3ccccc3ccc21` the entry was “inactive”; with `CC(C)NS(=O)(=O)c1ccc(NC(=O)C(C)Oc2ccc(C(=O)c3ccccc3)cc2)cc1` (stereo not drawn), “inactive”.
In the case of `Cc1ccc(C(=O)NNC(=O)C2CSC3(C)CCC(=O)N23)cc1` (stereo not drawn), the compound was called inactive.
With `CCCc1nc2oc3c(NCCCN(C)C)ncnc3c2c2c1CCCC2`, the result was inactive.
Still for that read-out and setting: with `CCc1nc2ccccc2n1Cc1ccccc1F` the entry was “inactive”; with `O=C(Cc1ccccc1)Nc1cccc(NC(=O)c2cccs2)c1`, “inactive”; with `CCCCN(CC)CCCNC(=O)c1cc2cc3ccc(C)cc3nc2o1`, “inactive”.
On the same count and under the same terms, with `O=C1C=CC(=O)N1CCNc1ncc(C(F)(F)F)cc1Cl` the entry was “inactive”; with `Cc1cc(NC(=O)CSCC(=O)Nc2ccc(Cl)c(C(F)(F)F)c2)no1`, “inactive”.
Still for that read-out and setting: the result for `Cc1ccc2c(c1)C1CN(C)CCC1N2C(=S)NC(=O)c1ccc(Br)cc1` (stereo not drawn) reads “inactive”.
With `CCc1nc2ccccc2n1Cc1ccc(F)cc1`, the outcome was inactive.
Regarding `CCN(CC)CCSc1nnc2c3ccccc3n(Cc3ccccc3)c2n1`, the compound was classed as inactive.
Same read-out and setting: the result for `CCN1C2=NCCCN2c2cc(C)c(C)cc21` reads “inactive”.
On to `Cc1cc(C)c2c(=O)n(CC(=O)Nc3cccc(Cl)c3C)sc2n1`, for which the compound was called inactive.
The same measure, in the same setting: the result for `COc1cc(C2(c3ccc(O)c(OC)c3)C(=O)Nc3c(C)cc(Br)cc32)ccc1O` reads “inactive”; that for `COc1ccc(CC2(CO)CCN(C/C=C/c3ccccc3OC)CC2)cc1`, “inactive”; that for `Cc1nn(-c2cc(C(F)(F)F)ccc2Cl)c2nc(C(Cl)(Cl)Cl)[nH]c(=O)c12`, “inactive”.
The same measure, in the same setting: with `Cc1ccc(C(=O)O)cc1N=Cc1cc(Br)cc(Br)c1O` the entry was “inactive”; with `CCOc1ccc(N=CNc2ccc(OCC)cc2)cc1`, “inactive”; with `CCN(CC)c1ncnc2sc3c(c12)CCC3`, “inactive”.
On the same count and under the same terms, the result for `COc1ccc(NS(=O)(=O)c2ccc3ccccc3c2)c2ncccc12` reads “inactive”.
In the case of `CCN1CCN(CCC(=O)Nc2ccccc2OC)CC1`, the compound was called inactive.
Regarding `COc1cc(NC(=O)CSc2ncnc3sc4c(c23)CCC(C)C4)c(C(=O)O)cc1OC` (stereo not drawn), the result was inactive.
`Cc1[nH]nc(-c2ccc(O)cc2O)c1-c1nc2ccccc2s1`: the result was inactive.
With `CC1CCC2C(C1)c1sc(=O)[nH]c1SC2(C)C` (stereo not drawn), the result was inactive.

The target is the same in the next assay. Kind of assay: TRPC6 opening by TRPC4 activator hits – cell-based, HEK293, membrane potential dye, duplicate, selectivity assay for TRPC4 activator project, confirmation (AID 434950;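 active means membrane potential signal rise above negative control mean plus 3 SD in both duplicates, also active in the earlier TRPC4 screen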). Conditions: HEK293 TRPC6, membrane potential fluorescence, at 10 µM; activation: active compounds read high; outcome: activation.
Consider `CN(CCCNC(=O)CCCOc1cc(=O)n(C)c2ccccc12)Cc1ccccc1`, for which the compound was classed as inactive.
Same read-out and setting: with `CCOc1ccccc1C(=O)NCCc1cnc[nH]1` the entry was “inactive”.
On the same count and under the same terms, the result for `Cc1ccccc1-n1c(=O)c2c(n3cnnc13)-c1ccccc1CC21CCCCC1` reads “inactive”; that for `CN(C)S(=O)(=O)N1CCC(CCCC2CCN(S(=O)(=O)N(C)C)CC2)CC1`, “inactive”.
Regarding `O=C(Nc1ccnn1C1CCN(Cc2cc3ccccc3[nH]2)CC1)C1CCOC1` (stereo not drawn), the call was inactive.
Still for that read-out and setting: with `C=CCOc1ccc(CN(C)Cc2nc3cc(C(F)(F)F)ccc3c(=O)[nH]2)cc1` the entry was “inactive”.
As for `Cc1ccc(C(=O)C[n+]2cccc3cc(C)ccc32)cc1`, the compound was classed as inactive.
With `CN(C)CCCN(C(=O)CCc1ccccc1)c1nc2ccc(F)cc2s1`, the call was inactive.
On the same count and under the same terms, the result for `CC(=O)n1cc([C@@H]2C=C(C(=O)NCc3ccccc3)O[C@H](OCc3ccc(CO)cc3)C2)c2ccccc21` reads “inactive”; that for `O=C(O)CCCN1C(=O)/C(=C\c2ccc(-c3nc4ccccc4s3)o2)SC1=S`, “inactive”; that for `CCOCCCn1c(=S)[nH]c2cc(C(=O)NCCCN(CC)CC)ccc2c1=O`, “inactive”.
On to `O=C(NCc1ccccc1)c1ccc(S(=O)(=O)Nc2cccc(C(F)(F)F)c2)cc1`, for which the result was inactive.
On to `CCOC(=O)C1CCCN(C(=O)CCCn2nnnc2CN2CCOCC2)C1` (stereo not drawn), for which the result was inactive.
Same read-out and setting: the result for `COc1cc(OC)c2c(-c3ccccc3)cc(=O)oc2c1C(CCN1CCCCC1)c1ccc(N(C)C)cc1` (stereo not drawn) reads “inactive”; that for `CCCCCCCCCC[n+]1cccc2c3ccccc3ccc21`, “inactive”; that for `CC(C)NS(=O)(=O)c1ccc(NC(=O)C(C)Oc2ccc(C(=O)c3ccccc3)cc2)cc1` (stereo not drawn), “inactive”.
For the compound `Cc1ccc(C(=O)NNC(=O)C2CSC3(C)CCC(=O)N23)cc1` (stereo not drawn), the compound was classed as inactive.
Consider `CCCc1nc2oc3c(NCCCN(C)C)ncnc3c2c2c1CCCC2`, for which the compound was classed as inactive.
On the same count and under the same terms, the result for `CCc1nc2ccccc2n1Cc1ccccc1F` reads “inactive”.
As for `O=C(Cc1ccccc1)Nc1cccc(NC(=O)c2cccs2)c1`, the result was inactive.
Still for that read-out and setting: the result for `CCCCN(CC)CCCNC(=O)c1cc2cc3ccc(C)cc3nc2o1` reads “inactive”; that for `O=C1C=CC(=O)N1CCNc1ncc(C(F)(F)F)cc1Cl`, “inactive”.
The same measure, in the same setting: with `Cc1cc(NC(=O)CSCC(=O)Nc2ccc(Cl)c(C(F)(F)F)c2)no1` the entry was “inactive”.
As for `Cc1ccc2c(c1)C1CN(C)CCC1N2C(=S)NC(=O)c1ccc(Br)cc1` (stereo not drawn), the compound was called inactive.
For `CCc1nc2ccccc2n1Cc1ccc(F)cc1`, the call was inactive.
Turning to `CCN(CC)CCSc1nnc2c3ccccc3n(Cc3ccccc3)c2n1`, the result was inactive.
The same measure, in the same setting: with `CCN1C2=NCCCN2c2cc(C)c(C)cc21` the entry was “inactive”; with `Cc1cc(C)c2c(=O)n(CC(=O)Nc3cccc(Cl)c3C)sc2n1`, “inactive”.
In the case of `COc1cc(C2(c3ccc(O)c(OC)c3)C(=O)Nc3c(C)cc(Br)cc32)ccc1O`, the call was inactive.
As for `COc1ccc(CC2(CO)CCN(C/C=C/c3ccccc3OC)CC2)cc1`, the compound was classed as inactive.
The same measure, in the same setting: the result for `Cc1nn(-c2cc(C(F)(F)F)ccc2Cl)c2nc(C(Cl)(Cl)Cl)[nH]c(=O)c12` reads “inactive”; that for `Cc1ccc(C(=O)O)cc1N=Cc1cc(Br)cc(Br)c1O`, “inactive”; that for `CCOc1ccc(N=CNc2ccc(OCC)cc2)cc1`, “inactive”.
The same measure, in the same setting: with `CCN(CC)c1ncnc2sc3c(c12)CCC3` the entry was “inactive”; with `COc1ccc(NS(=O)(=O)c2ccc3ccccc3c2)c2ncccc12`, “inactive”.
On the same count and under the same terms, the result for `CCN1CCN(CCC(=O)Nc2ccccc2OC)CC1` reads “inactive”; that for `COc1cc(NC(=O)CSc2ncnc3sc4c(c23)CCC(C)C4)c(C(=O)O)cc1OC` (stereo not drawn), “inactive”.
In the case of `Cc1[nH]nc(-c2ccc(O)cc2O)c1-c1nc2ccccc2s1`, the result was inactive.
Still for that read-out and setting: the result for `CC1CCC2C(C1)c1sc(=O)[nH]c1SC2(C)C` (stereo not drawn) reads “inactive”.
